Measurements published in ChEMBL document CHEMBL3259728, “Design, synthesis and biological evaluation of some novel substituted quinazolines as antitumor agents” (2014).

How the values were obtained:
Format in all cases: functional
[1] = Growth inhibition of human UACC257 cells at 10 uM after 48 hrs by SRB assay; details: UACC-257, 48 h, read-out: GI
How it was run: (§1)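 NCI-60 primary one-dose screen run at the US NCI, with human tumour lines from nine cancer types. Compound added once at 10^-5 M, followed by 48 h incubation. End point was sulforhodamine B protein staining read spectrophotometrically. Result given as percent growth of treated cells against untreated controls, reported as % growth inhibition.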

[2] = test system: K562; experiment: Growth inhibition of human K562 cells at 10 uM after 48 hrs by SRB assay; details: K562, 48 h, read-out: GI; how it was run: as §1
[3] = test system: MDA-MB-435; experiment: Growth inhibition of human MDA-MB-435 cells at 10 uM after 48 hrs by SRB assay; details: MDA-MB-435, 48 h, read-out: GI; how it was run: as §1
[4] = test system: HCT-116; experiment: Growth inhibition of human HCT116 cells at 10 uM after 48 hrs by SRB assay; details: HCT-116, 48 h, read-out: GI; how it was run: as §1
[5] = Growth inhibition of human OVCAR4 cells at 10 uM after 48 hrs by SRB assay; details: OVCAR-4, 48 h, read-out: GI; how it was run: as §1
[6] = test system: MDA-MB-468; experiment: Growth inhibition of human MDA-MB-468 cells assessed as cell growth at 10 uM after 48 hrs by SRB assay; details: MDA-MB-468, 48 h, read-out: GI; how it was run: as §1
[7] = test system: SNB-75; experiment: Growth inhibition of human SNB75 cells at 10 uM after 48 hrs by SRB assay; details: SNB-75, 48 h, read-out: GI; how it was run: as §1
[8] = test system: M14; experiment: Growth inhibition of human M14 cells at 10 uM after 48 hrs by SRB assay; details: M14, 48 h, read-out: GI; how it was run: as §1
[9] = test system: NCI-H460; experiment: Growth inhibition of human NCI-H460 cells at 10 uM after 48 hrs by SRB assay; details: NCI-H460, 48 h, read-out: GI; how it was run: as §1
[10] = Growth inhibition of human LOXIMVI cells at 10 uM after 48 hrs by SRB assay; details: LOX IMVI, read-out: GI; how it was run: as §1
[11] = test system: Malme-3M; experiment: Growth inhibition of human MALME-3M cells at 10 uM after 48 hrs by SRB assay; details: read-out: GI; how it was run: as §1
[12] = test system: MCF7; experiment: Growth inhibition of human MCF7 cells at 10 uM after 48 hrs by SRB assay; details: MCF7, 48 h, read-out: GI; how it was run: as §1
[13] = Growth inhibition of human OVCAR8 cells at 10 uM after 48 hrs by SRB assay; details: OVCAR-8, 48 h, read-out: GI; how it was run: as §1
[14] = test system: DU-145; experiment: Growth inhibition of human DU145 cells at 10 uM after 48 hrs by SRB assay; details: DU-145, 48 h, read-out: GI; how it was run: as §1
[15] = test system: NCI-H226; experiment: Growth inhibition of human NCI-H226 cells at 10 uM after 48 hrs by SRB assay; details: NCI-H226, 48 h, read-out: GI; how it was run: as §1
[16] = test system: SNB-19; experiment: Growth inhibition of human SNB19 cells at 10 uM after 48 hrs by SRB assay; details: SNB-19, 48 h, read-out: GI; how it was run: as §1
[17] = test system: MDA-MB-231; experiment: Growth inhibition of human MDA-MB-231 cells at 10 uM after 48 hrs by SRB assay; details: MDA-MB-231, 48 h, read-out: GI; how it was run: as §1
[18] = test system: U-251; experiment: Growth inhibition of human U251 cells at 10 uM after 48 hrs by SRB assay; details: U-251, 48 h, read-out: GI; how it was run: as §1
[19] = test system: A498; experiment: Growth inhibition of human A498 cells at 10 uM after 48 hrs by SRB assay; details: A498, 48 h, read-out: GI
How it was run: (§2)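 NCI primary one-dose screen. A single concentration of 10^-5 M was added to the cell culture, followed by 48 h incubation and an SRB protein-dye endpoint read spectrophotometrically. Results are growth percentage relative to untreated control cells, reported as % growth inhibition.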

[20] = test system: SF-268; experiment: Growth inhibition of human SF268 cells at 10 uM after 48 hrs by SRB assay; details: SF-268, 48 h, read-out: GI; how it was run: as §1
[21] = test system: SW-620; experiment: Growth inhibition of human SW620 cells at 10 uM after 48 hrs by SRB assay; details: SW-620, 48 h, read-out: GI; how it was run: as §1
[22] = Growth inhibition of human OVCAR5 cells at 10 uM after 48 hrs by SRB assay; details: OVCAR-5, 48 h, read-out: GI; how it was run: as §1
[23] = test system: T47D; experiment: Growth inhibition of human T47D cells at 10 uM after 48 hrs by SRB assay; details: read-out: GI; how it was run: as §1
[24] = Growth inhibition of human Hs578T cells at 10 uM after 48 hrs by SRB assay; details: Hs-578T, read-out: GI; how it was run: as §1
[25] = test system: KM12; experiment: Growth inhibition of human KM12 cells at 10 uM after 48 hrs by SRB assay; details: KM12, 48 h, read-out: GI; how it was run: as §1
[26] = test system: HOP-62; experiment: Growth inhibition of human HOP62 cells at 10 uM after 48 hrs by SRB assay; details: HOP-62, 48 h, read-out: GI; how it was run: as §1
[27] = test system: HT-29; experiment: Growth inhibition of human HT-29 cells at 10 uM after 48 hrs by SRB assay; details: HT-29, 48 h, read-out: GI; how it was run: as §1
[28] = test system: SN12C; experiment: Growth inhibition of human SN12C cells at 10 uM after 48 hrs by SRB assay; details: read-out: GI; how it was run: as §1
[29] = test system: IGROV-1; experiment: Growth inhibition of human IGROV1 cells at 10 uM after 48 hrs by SRB assay; details: IGROV-1, 48 h, read-out: GI; how it was run: as §1
[30] = Growth inhibition of human BT549 cells at 10 uM after 48 hrs by SRB assay; details: BT-549, 48 h, read-out: GI; how it was run: as §2
[31] = test system: SK-MEL-2; experiment: Growth inhibition of human SK-MEL-2 cells at 10 uM after 48 hrs by SRB assay; details: SK-MEL-2, 48 h, read-out: GI; how it was run: as §1
[32] = test system: CAKI-1; experiment: Growth inhibition of human CAKI-1 cells at 10 uM after 48 hrs by SRB assay; details: CAKI-1, 48 h, read-out: GI; how it was run: as §2
[33] = Growth inhibition of human UACC62 cells at 10 uM after 48 hrs by SRB assay; details: UACC-62, 48 h, read-out: GI; how it was run: as §1
[34] = test system: SK-OV-3; experiment: Growth inhibition of human SKOV3 cells at 10 uM after 48 hrs by SRB assay; details: SK-OV-3, 48 h, read-out: GI; how it was run: as §1
[35] = test system: A549; experiment: Growth inhibition of human A549 cells at 10 uM after 48 hrs by SRB assay; details: A549, 48 h, read-out: GI; how it was run: as §2
[36] = Growth inhibition of human EKVX cells at 10 uM after 48 hrs by SRB assay; details: read-out: GI; how it was run: as §1
[37] = Growth inhibition of human MOLT4 cells at 10 uM after 48 hrs by SRB assay; details: MOLT-4, 48 h, read-out: GI; how it was run: as §1
[38] = test system: SK-MEL-5; experiment: Growth inhibition of human SK-MEL-5 cells at 10 uM after 48 hrs by SRB assay; details: SK-MEL-5, 48 h, read-out: GI; how it was run: as §1

With `Cc1ccc(-c2nc3ccc(Cl)cc3c(=O)n2NC(=O)CNN)cc1` the inhibition of growth at 10 µM [1] was 23%, the inhibition of growth at 10 µM [2] was 11% and the inhibition of growth at 10 µM [3] was < 10%. For the same compound, the inhibition of growth at 10 µM [4] was 46%, the inhibition of growth at 10 µM [5] was 80% and the inhibition of growth at 10 µM [6] was < 10%. For the same compound, the inhibition of growth at 10 µM [7] was 25%, the inhibition of growth at 10 µM [8] was 17% and the inhibition of growth at 10 µM [9] was 49%. For the same compound, the inhibition of growth at 10 µM [10] was 27%, the inhibition of growth at 10 µM [11] was 14% and the inhibition of growth at 10 µM [12] was 22%. The inhibition of growth at 10 µM [13] was 23%, the inhibition of growth at 10 µM [14] was 28% and the inhibition of growth at 10 µM [15] was 35%. The inhibition of growth at 10 µM [16] was 22%, the inhibition of growth at 10 µM [17] was 62% and the inhibition of growth at 10 µM [18] was 58%. The inhibition of growth at 10 µM [19] was 46%, the inhibition of growth at 10 µM [20] was 28% and the inhibition of growth at 10 µM [21] was 28%. The inhibition of growth at 10 µM [22] was 18%, the inhibition of growth at 10 µM [23] was 52% and the inhibition of growth at 10 µM [24] was 40%. It also gave an inhibition of growth at 10 µM [25] of 21%, an inhibition of growth at 10 µM [26] of 83% and an inhibition of growth at 10 µM [27] of 33%. The inhibition of growth at 10 µM [28] was 33%, the inhibition of growth at 10 µM [29] was 41% and the inhibition of growth at 10 µM [30] was < 10%. The inhibition of growth at 10 µM [31] was < 10%, the inhibition of growth at 10 µM [32] was 35% and the inhibition of growth at 10 µM [33] was 18%. For the same compound, the inhibition of growth at 10 µM [34] was 84%, the inhibition of growth at 10 µM [35] was 23% and the inhibition of growth at 10 µM [36] was 34%. The inhibition of growth at 10 µM [37] was < 10% and the inhibition of growth at 10 µM [38] was 11%.
